From PubChem
In the library only some 3.7% were active in any assay of this set; here they are far more common.
KCNQ1 pot = human KCNQ1 channel potentiation or activation; B-score at 10 µM; CHO-K1 KCNQ1, thallium flux FluxOR fluorescence; hits give high values; 310,000 tested, 0.35% active; AID 2648; P51787;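 active = fluorescence ratio B-score, a plate-corrected score, at least three library SD, with initial intensity B-score within 5 SD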
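System: Stable KCNQ1 CHO-K1 line | Incubation: 90 min dye loading and 20 min compound exposure, both at room temperature | Measure: Ratio B score | Medium: Assay buffer for compound exposure, DMSO matched across wells | Compound dosing: Single-concentration screen | Probe or stimulus: K+/Tl+ depolarizing stimulus | Measured by: Kinetic FluxOR fluorescence, 10 s baseline plus 110 s post-stimulus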
Kir21 inh = inhibitors of mouse Kir2.1 inward-rectifier potassium channel; HEK293-Kir2.1, FluxOR thallium flux fluorescence; hits give low values; P35561; 310,000 tested, 0.85% active; B-score at 10 µM;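 active = fluorescence ratio B-score at or below minus 3 SD of library scores, with starting-brightness B-score within 2 SD, cut at about -4.2 in these data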;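 note: channel flux triggered by added potassium and thallium sulfate stimulus; B-score of peak minus minimum fluorescence over baseline after thallium stimulus; more negative B-score means stronger Kir2.1 block with less thallium influx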
Target sequence (P35561 whole entry, looked up): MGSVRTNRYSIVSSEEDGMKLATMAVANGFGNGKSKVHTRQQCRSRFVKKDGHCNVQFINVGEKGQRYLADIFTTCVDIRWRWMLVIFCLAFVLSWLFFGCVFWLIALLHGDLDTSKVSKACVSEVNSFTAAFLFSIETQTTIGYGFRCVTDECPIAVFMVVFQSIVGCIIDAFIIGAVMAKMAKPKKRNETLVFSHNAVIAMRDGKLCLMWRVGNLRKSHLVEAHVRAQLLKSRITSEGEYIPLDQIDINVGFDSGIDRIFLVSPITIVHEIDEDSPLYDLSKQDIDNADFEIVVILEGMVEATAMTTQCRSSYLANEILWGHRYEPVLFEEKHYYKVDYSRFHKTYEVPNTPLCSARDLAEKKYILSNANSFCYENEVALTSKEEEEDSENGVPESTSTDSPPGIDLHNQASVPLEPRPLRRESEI
KCNK3 block = human KCNK3 channel inhibition, primary screen | 340,000 tested, 0.84% active | CHO-KCNK3 thallium flux, FluxOR fluorescence; hits give low values | O14649 | B-score at 10 µM | AID 602410;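 active = B-score under library mean minus 4 SD, starting fluorescence ratio at most library mean plus 5 SD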;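 note: more negative B-score means stronger inhibition of thallium flux through KCNK3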
KCNQ1 block = human KCNQ1 channel inhibition; P51787; CHO-K1 KCNQ1, FluxOR thallium flux fluorescence; hits give high values; 310,000 tested, 1.3% active; B-score at 10 µM;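 active = compounds whose thallium flux B-score, printed positive for inhibition, exceeds three library SD while starting fluorescence stays within three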;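 note: channel opened by potassium depolarization with thallium stimulus after 20 min compound exposure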
KCNK9 inh = human KCNK9 channel inhibition; 310,000 tested, 1.2% active; Q9NPC2; B-score at 10 µM; AID 488922; HEK293 KCNK9, FluxOR thallium flux fluorescence; hits give low values;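 active = ratio B-score over 3 SD below the library mean, with starting fluorescence within 5 SD of its mean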;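 note: negative B-score means less thallium flux so channel inhibition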
hERG rescue = compounds protecting human hERG from proarrhythmic drug block. CHO-hERG, FluxOR thallium flux, dofetilide IC70 present. activation (rescue from dofetilide block), less the hit threshold, % at 10 µM. 310,000 tested, 0.51% active;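 active = activation above the mean of controls blocked by dofetilide plus 5 SD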;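 note: thallium influx through hERG after potassium depolarization seen as dye fluorescence rise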
KCNQ1 block val = confirmation of human KCNQ1 potassium channel inhibitors. shares compounds with KCNQ1 block. KCNQ1 cell line, FluxOR thallium flux fluorescence. inhibition, % at 10 µM. 1,600 tested, 93% active. AID 588353;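 active = primary screen active, with duplicate mean exceeding buffer control mean plus 3 SD of buffer wells, cut at about 28% in these data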;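 note: 0% = buffer control ratio and 100% = XE991 inhibitor control ratio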
CHO Tl flux = KCNQ1 inhibitor counter-screen hit in parental CHO cells; shares compounds with KCNQ1 block; parental CHO-K1, FluxOR thallium flux fluorescence ratio; hits give low values; zero means no signal rise above baseline; fluorescence ratio (Tl flux) at 10 µM; 1,600 tested, 21% active; AID 588366;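 active = mean of duplicate thallium-flux fluorescence ratios in parental host cells more than 5 SD below the buffer control mean, cut at about 0.38 in these data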;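 note: ratio is peak minus minimum fluorescence divided by baseline fluorescence; actives read low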
KCNQ1 ephys val = human KCNQ1 inhibition validated by electrophysiology | shares compounds with KCNQ1 block | KCNQ1-CHO cells, automated patch clamp current | calls only at 10 µM | 490 tested, 20% active | AID 624120;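 active = KCNQ1 current drop exceeding 3 SD of negative control wells, seen in both duplicate runs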;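 note: steady state current during a 2 s step from -80 to +40 mV; negative values mean current inhibition and positive values mean potentiation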
KCNQ2 inh = selectivity of KCNQ1 inhibitors: inhibition of rat KCNQ2 channel; shares compounds with KCNQ1 block; KCNQ2 cells, FluxOR thallium flux fluorescence; inhibition, % at 10 µM; 1,600 tested, 71% active; AID 651746;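 active = mean percent inhibition of the KCNQ2 thallium signal more than 5 SD above the buffer-only control wells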;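 note: KCNQ2 expressed in CHO cells; 0% = buffer control wells and 100% = XE-991 inhibitor control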
KCNQ1 KCNE1 spec = KCNQ1 inhibitor that also blocks human KCNQ1/KCNE1 channel; shares compounds with KCNQ1 block; KCNQ1/KCNE1 cells, FluxOR thallium flux fluorescence; inhibition, % at 10 µM; 1,600 tested, 77% active;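 active = mean percent inhibition of duplicate wells above the buffer-only control mean plus 3 SD of those controls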;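 note: 0% = buffer only wells and 100% = XE-991 inhibitor control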
Active calls of the source: *; i = inactive; · = no result given; + = active, no number.

SMILES | KCNQ1 pot | Kir21 inh | KCNK3 block | KCNQ1 block | KCNK9 inh | hERG rescue | KCNQ1 block val | CHO Tl flux | KCNQ2 inh | KCNQ1 KCNE1 spec | others
N#Cc1c(C(F)(F)F)cc(=O)n2c1[nH]c1ccccc12 | i | -0.7 | i | 6* | i | -12 | 38* | 0.53 | 107%* | i
Cc1cc(C(=O)NC2CCCc3c2cnn3-c2cccc(C)c2C)n(C)n1 (stereo unspecified) | i | 0.02 | i | 16* | i | -20 | 84* | 0.5 | 60%* | 46%*
COc1ccc(N=C2SC(CC(=O)Nc3cccc(Cl)c3)C(=O)N2Cc2ccco2)cc1 (stereo unspecified) | i | 0.61 | i | 12* | i | -10 | 92* | 0.43 | 93%* | 136%* | KCNQ1 ephys val=i
COc1ccc(Br)cc1/C(C)=N/NC1=NCCN1 | i | -1.5 | i | i | i | -3 | · | · | · | ·
COc1nc(-c2ccc(Cl)cc2Cl)nc2ccccc12 | i | -0.82 | i | i | i | -9 | · | · | · | ·
Cc1cccc(C)c1OCC(O)CN(Cc1ccccc1O)C1CCCCC1 (stereo unspecified) | i | -1.1 | i | 7* | i | -17 | 94* | 0.42 | 114%* | 55%* | KCNQ1 ephys val=+
Nn1c(SCC(=O)Nc2ccc3c(c2)OCCO3)nncc1=O | i | 0.27 | i | i | i | -2 | · | · | · | ·
Fc1cccc(NC(=S)NCCc2ccccc2)c1 | i | -0.33 | i | 7* | i | -9 | 52* | 0.56 | 62%* | i
c1ccc(-c2noc(CSc3nnnn3-c3ccccc3)n2)cc1 | i | 0.78 | i | 6* | i | -11 | 60* | 0.48 | 62%* | 74%*
O=C(CSc1nc2ccccc2c(=O)[nH]1)Nc1ccc(C(=O)O)cc1 | i | -0.15 | i | i | i | -10 | · | · | · | ·
CCCCOc1ccc(Cc2c(Cl)nc(SC)nc2N2CCOCC2)cc1 | i | -1.3 | i | 7* | i | -21 | 63* | 0.39 | 102%* | 68%*
Cc1cccc(-n2cnc3c(sc4nc(N5CCOCC5)c5c(c43)CCCC5)c2=O)c1 | i | 1.1 | i | i | i | -13 | · | · | · | ·
CC(=O)Nc1cccc(NC(=S)Nc2ccc(F)c(Cl)c2)c1 | i | -0.13 | i | 8* | i | -30 | 61* | 0.45 | i | i
CCC(C)c1c(NS(=O)(=O)c2ccc(C)cc2)o[nH]c1=O (stereo unspecified) | · | · | i | · | · | · | · | · | · | ·
O=C(Nc1ccc(Br)cc1)c1cccc(S(=O)(=O)Nc2cnc3ccccc3c2)c1 | i | 2.4 | i | 6* | i | -10 | 139* | 0.43 | i | 58%*
O=[N+]([O-])c1ccc(CN2CCC(Cc3ccccc3)CC2)cc1 | i | 0.32 | i | i | i | -9 | · | · | · | ·
O=C(CCCn1nnnc1CN1CCOCC1)N1CCC(c2ccc(F)cc2)C1 (stereo unspecified) | i | 0.8 | i | i | i | -7 | · | · | · | ·
CSC1=NSC2=NC(=O)/C(=C\c3ccc(OC(=O)c4ccco4)cc3)C(=N)N12 | i | -0.62 | i | i | i | -12 | · | · | · | ·
CN(CC(=O)NCc1ccc(F)cc1)S(=O)(=O)c1ccc(Br)s1 | i | -0.14 | i | i | i | -14 | · | · | · | ·
Cn1c(CCN2CCCCC2)nc2cc(NS(=O)(=O)c3ccc(Cl)cc3)ccc21 | i | -2.7 | i | 8* | i | -19 | 0 | 0.56 | i | 58%*
COc1cc(C)c(NC(=O)C2CCN(S(=O)(=O)c3cccs3)CC2)cc1OC | · | · | i | · | · | · | · | · | · | ·
COc1ccccc1NC(=O)C(Sc1ccccc1)c1ccccc1 (stereo unspecified) | i | 0.69 | i | 10* | i | -11 | 84* | 0.4 | 112%* | 88%*
COc1cc(C)c(NC(=O)c2cccc(S(=O)(=O)N3CCCC3)c2)cc1OC | · | · | i | · | · | · | · | · | · | ·
COC(=O)CN1C(c2ccccc2O)Nc2ccc(Br)cc2C1c1ccccc1 (stereo unspecified) | i | 0.14 | i | 8* | -6.6* | -10 | 98* | 0.36* | 86%* | 132%*
Cc1csc2ncnc(NC3CCN(Cc4ccccc4)CC3)c12 | i | -0.84 | i | 8* | i | -17 | 26* | 0.53 | i | 57%*
SMILES | KCNQ1 pot | Kir21 inh | KCNK3 block | KCNQ1 block | KCNK9 inh | hERG rescue | KCNQ1 block val | CHO Tl flux | KCNQ2 inh | KCNQ1 KCNE1 spec | others
COc1cccc(OC)c1Oc1ccc(C(F)(F)F)cn1 | i | -1.4 | i | 7* | i | 3 | 85* | 0.44 | i | 82%*
Cc1ccc(S(=O)(=O)Nc2nc(-c3ccccc3)cs2)cc1 | i | -0.63 | i | i | i | -11 | · | · | · | ·
CCc1cc(Br)ccc1NC(=S)NCCc1ccccc1 | i | -7.9* | i | 6* | i | -9 | 65* | 0.51 | 59%* | 70%*
COc1ccc(C)cc1NC(=O)c1ccc2c(c1)OCO2 | i | -0.1 | i | i | i | -3 | · | · | · | ·
N#Cc1ccccc1NC(=O)C1SC(=Nc2ccccc2)C(C(=O)Nc2ccc(Cl)cc2)=C1N (stereo unspecified) | i | 0.93 | i | 10* | i | -21 | 112* | 0.43 | 97%* | 82%* | KCNQ1 ephys val=i
OCCNc1nc(Nc2ccc(Br)cc2)nc2ccccc12 | i | -13* | · | 15* | i | -8 | 0 | 0.46 | 78%* | i
CCCCn1c(N)c(N(C)C(=O)c2ccc(Br)o2)c(=O)[nH]c1=O | · | · | i | · | · | · | · | · | · | ·
CC(C)CNC(=O)C(=O)NCC1OCCCN1S(=O)(=O)c1ccc2c(c1)OCCO2 (stereo unspecified) | i | -0.17 | i | i | i | -5 | · | · | · | ·
CCCCCCCCNc1ncnc2ccccc12 | i | -8* | i | 9* | i | -36 | 125* | 0.37* | 76%* | 118%*
O=C(CCN1CCC(c2ccccc2)C1)c1ccc2c(c1)OCCO2 (stereo unspecified) | i | -2.3 | i | 6* | i | -16 | 45* | 0.43 | 60%* | 56%*
